Published values pooled from the literature.
Compare with care: the assays were run in different laboratories.
Target: Protein kinase C theta type (PRKCQ, Homo sapiens, UniProt Q04759)

SMILES | effect on | action | method | tested at | endpoint | value
C=CC(=O)Nc1cc(Nc2nccc(Nc3cc(Cl)c(F)cc3C(C)(C)O)n2)c(OC)cc1N1CC[C@@H](N(C)C)C1 | enzyme activity | inhibitor | – | 1 µM | inhibition | 17%
CN(C)C1CCN(CC#Cc2nn(C3CCCC3)c3nc(NCc4ccccc4)ncc23)C1 (stereo not drawn) | enzyme activity | inhibitor | FRET | 1 µM | inhibition | 19%
CC(=O)Nc1c(C(C)=O)c(=O)n(C)c2nc(-c3ccc(Cl)cc3Cl)c(-c3ccc(Cl)cc3)cc12 | cell-free assay | – | competition with immobilised ligand | 1 µM | remaining binding | 100%
Cn1cnc(Br)c1C1=CN(c2ncnc3[nH]cnc23)CCS1 | enzyme activity | inhibitor | radiometric | 50 nM | inhibition | 64.1%
CCOc1cc(-c2nncn2C)ccc1Nc1ncc2cc(C)nc(NCC(C)(C)C)c2n1 | enzyme activity | inhibitor | FRET | 1 µM | inhibition | < 15%
O=C(Nc1cnn(-c2csc(C(=O)NC3COC3)c2)c1)Nc1c(F)cccc1Cl | enzyme activity | inhibitor | – | 5 µM | remaining activity | 94.7%
O=C(Nc1cccnn1)N1CC(C/C=C/c2cncc(Oc3ccc(C(F)(F)F)cn3)n2)C1 | cell-free assay | – | competition with immobilised ligand | 1 µM | remaining binding | 100%
COc1cc2ncnc(Nc3ccc(Oc4ccccc4)cc3C)c2cc1OC | enzyme activity | inhibitor | – | 1 µM | inhibition | 2%
Cc1ccc(C(=O)NCc2ccsc2)cc1C#Cc1cn(C(C)C)c2ncnc(N)c12 | enzyme activity | inhibitor | – | 1 µM | activity vs control | 105%
CNCc1ccc(-c2cc(-c3nc(-c4ccc(S(=O)(=O)C(C)C)cc4)cnc3N)on2)cc1 | enzyme activity | inhibitor | – | 0.4 µM | inhibition | 0%
CC(C)(C)c1nc(-c2cccc(NS(=O)(=O)c3c(F)cccc3F)c2F)c(-c2ccnc(N)n2)s1 | enzyme activity | inhibitor | radiometric | 1 µM | remaining activity | 120%
CNCc1ccccc1-c1csc([C@H](C)Nc2nc(C)nc3cc(OC)c(OC)cc23)c1 | cell-free assay | – | competition with immobilised ligand | 1 µM | remaining binding | 100%
Cc1ccc(C(=O)Nc2ccc(CN3CCN(C)CC3)c(C(F)(F)F)c2)cc1C#Cc1cnc2cccnn12 | enzyme activity | – | – | 23.5 nM | remaining activity | 96%
COc1cccc(CNC(=O)c2nc3scc(COCc4ccc(C(=O)O)cc4)c3c(=O)[nH]2)c1 | cell-free assay | – | competition with immobilised ligand | 1 µM | remaining binding | 100%
CS(=O)(=O)CCNCc1ccc(-c2ccc3ncnc(Nc4ccc(OCc5cccc(F)c5)c(Cl)c4)c3c2)o1 | cell-free assay | – | – | 0.5 µM | remaining signal | 72.4%
Cc1ccc(Nc2nccc(N(C)c3ccc4c(C)n(C)nc4c3)n2)cc1S(N)(=O)=O | enzyme activity | inhibitor | – | 10 µM | inhibition | -3%
COc1ccc2c(c1)O[C@H](c1ccc(OC)c(OC)c1)C[C@@H]2NC(=O)C1(c2ccc3c(c2)OC(F)(F)O3)CC1 | cell-free assay | – | competition with immobilised ligand | 1 µM | remaining binding | 100%
CCCS(=O)(=O)Nc1ccc(F)c(C(=O)c2c[nH]c3ncc(-c4ccc(Cl)cc4)cc23)c1F | enzyme activity | inhibitor | – | 1 µM | inhibition | < 10%
Cc1ccc(NC(=O)c2ccc(C)c(C(F)(F)F)c2)cc1C#Cc1nn(C2CCC(O)CC2)c2ncnc(N)c12 (stereo not drawn) | cell-free assay | – | – | 10 µM | remaining signal | 103%
CC(=O)N1CCC(c2ccc(C(=O)NC(=N)N)cc2C(F)(F)F)CC1 | cell-free assay | – | competition with immobilised ligand | 1 µM | remaining binding | 91%
O=C1Nc2ccc(Cl)cc2C1=Cc1cc(Cl)c(O)c(Cl)c1 | cell-free assay | – | – | 0.5 µM | remaining signal | 105%
